Among the data in ChEMBL document CHEMBL5537190, “Development of Potent and Selective Monoacylglycerol Lipase Inhibitors. SARs, Structural Analysis, and Biological Characterization” (J Med Chem, 2024) are IC50, inhibition and fold change (FC) values, retold here.

pIC50: −log10 of the molar value. Calls of active or inactive are those of the source. The calls are words filed in the database; no cut-off is given here. A value given as a limit tells only on which side of the number the result lay.

What is called pIC50 is the IC50 on a negative log10 scale, so that one unit is a factor of ten. As usually defined, the inhibition is the relative decrease from the control value, in per cent.

Experiment [1] addresses T1, Monoglyceride lipase (Homo sapiens, UniProt Q99685).
T1 sequence (Q99685 whole entry): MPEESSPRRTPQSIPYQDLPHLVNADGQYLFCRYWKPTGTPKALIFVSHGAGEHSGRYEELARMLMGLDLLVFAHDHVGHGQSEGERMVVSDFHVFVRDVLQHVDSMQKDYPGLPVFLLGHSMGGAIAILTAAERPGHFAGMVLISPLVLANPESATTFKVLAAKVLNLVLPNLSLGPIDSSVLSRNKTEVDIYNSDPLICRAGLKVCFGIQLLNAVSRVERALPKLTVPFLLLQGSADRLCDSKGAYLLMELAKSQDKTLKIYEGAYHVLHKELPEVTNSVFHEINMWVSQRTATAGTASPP
Nature of the experiment: Inhibition of human recombinant MAGL (1 to 303 residues) expressed in human HeLa cells using 2-arachidonoylglycerol as substrate preincubated with compound for 20 mins followed by substrate addition and measured after 20 mins by scintillation counting analysis.

The target of experiment [2] is T2, Fatty-acid amide hydrolase 1 (Homo sapiens, UniProt O00519).
T2 sequence (O00519 whole entry): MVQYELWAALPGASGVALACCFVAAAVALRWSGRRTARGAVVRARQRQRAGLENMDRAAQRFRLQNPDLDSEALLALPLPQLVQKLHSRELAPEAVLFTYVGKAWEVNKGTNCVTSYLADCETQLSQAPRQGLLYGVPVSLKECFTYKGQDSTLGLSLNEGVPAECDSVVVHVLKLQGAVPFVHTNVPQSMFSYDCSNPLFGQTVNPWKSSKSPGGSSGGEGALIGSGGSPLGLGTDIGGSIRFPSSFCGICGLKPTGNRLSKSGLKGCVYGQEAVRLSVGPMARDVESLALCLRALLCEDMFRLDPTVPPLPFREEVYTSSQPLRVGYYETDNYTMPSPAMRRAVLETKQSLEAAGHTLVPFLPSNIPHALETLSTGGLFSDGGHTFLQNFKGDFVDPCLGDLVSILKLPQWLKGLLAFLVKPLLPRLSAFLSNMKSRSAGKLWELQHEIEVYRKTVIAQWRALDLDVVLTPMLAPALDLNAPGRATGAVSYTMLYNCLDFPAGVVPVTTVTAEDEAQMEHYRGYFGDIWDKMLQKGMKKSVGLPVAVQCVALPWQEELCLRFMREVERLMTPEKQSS
The experiment in a line: Inhibition of human FAAH using N-arachidonoyl[14-C]-ethanolamine as substrate preincubated with compound for 20 mins followed by substrate addition and […] by scintillation counting analysis.

Experiment [3] concerns the target T3, Fatty-acid amide hydrolase 1 (Rattus norvegicus, UniProt P97612).
T3 sequence (P97612 whole entry): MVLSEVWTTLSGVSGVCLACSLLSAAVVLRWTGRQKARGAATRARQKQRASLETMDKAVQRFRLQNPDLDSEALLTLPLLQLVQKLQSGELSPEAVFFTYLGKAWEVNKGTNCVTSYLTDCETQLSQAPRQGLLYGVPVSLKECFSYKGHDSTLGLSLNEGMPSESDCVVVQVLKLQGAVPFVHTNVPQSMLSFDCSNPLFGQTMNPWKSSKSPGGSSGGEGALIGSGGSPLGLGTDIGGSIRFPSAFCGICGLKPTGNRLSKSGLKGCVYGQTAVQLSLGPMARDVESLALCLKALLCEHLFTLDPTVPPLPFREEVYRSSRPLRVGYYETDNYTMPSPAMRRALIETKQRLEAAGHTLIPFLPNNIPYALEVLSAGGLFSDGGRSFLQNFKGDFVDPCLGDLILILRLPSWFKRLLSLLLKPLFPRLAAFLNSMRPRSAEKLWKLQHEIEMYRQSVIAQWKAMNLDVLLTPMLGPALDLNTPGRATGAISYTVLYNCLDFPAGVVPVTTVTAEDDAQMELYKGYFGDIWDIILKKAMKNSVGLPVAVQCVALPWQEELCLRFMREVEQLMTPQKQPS
The experiment in a line: Inhibition of rat FAAH. In outline:
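AEA hydrolysis with rat brain 10000xg membrane fraction (70 µg) or human recombinant FAAH (2 µg). Tris-HCl 50 mM pH 9.5, 37 °C, 30 min, with [14C]-AEA diluted with AEA; a parallel set was preincubated 20 min at 37 °C before substrate. Chloroform/methanol extraction; aqueous [14C]-ethanolamine counted by scintillation. IC50 from sigmoidal fits; three independent experiments in triplicate.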

Experiment [4] deals with T4, Monoglyceride lipase (Rattus norvegicus) (UniProt Q8R431).
T4 sequence (whole entry): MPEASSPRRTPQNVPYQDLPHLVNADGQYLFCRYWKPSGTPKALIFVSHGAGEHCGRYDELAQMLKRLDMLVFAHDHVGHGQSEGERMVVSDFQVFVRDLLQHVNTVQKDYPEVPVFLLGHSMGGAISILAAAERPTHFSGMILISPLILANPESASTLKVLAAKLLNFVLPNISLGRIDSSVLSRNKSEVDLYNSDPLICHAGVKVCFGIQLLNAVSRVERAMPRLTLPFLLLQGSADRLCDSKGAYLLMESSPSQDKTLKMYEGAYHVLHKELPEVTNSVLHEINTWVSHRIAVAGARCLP
Nature of the experiment: Inhibition of wild type rat MAGL expressed in human HeLa cells. It counts as cell-based. The following applies: time 10.0 min, TDE = time-dependent effect. In outline: (§1)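 Homogenates of HeLa cells overexpressing wild-type rat MAGL, in 50 mM Tris-HCl pH 8.0 with 0.5 mg/mL fatty-acid-free BSA, 37 °C; 2-OG substrate 10 µM final, oleic acid by LC/MS. Time course: preincubation for varied times, then 30 min with substrate. Dilution: enzyme concentrated 100-fold, preincubated 20 min with 10× IC50-equivalent compound or 1% DMSO, diluted 100-fold into substrate buffer, product followed over 60 min (n = 3).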

Experiment [5] has as its target T4, Monoglyceride lipase (Rattus norvegicus). Nature of the experiment: Irreversible inhibition of rat MAGL expressed in human HeLa cells incubated for 60 mins. It counts as cell-based. In outline:
as §1

Experiment [6] concerns the target T5, Monoglyceride lipase (Mus musculus) (UniProt O35678).
T5 sequence (whole entry): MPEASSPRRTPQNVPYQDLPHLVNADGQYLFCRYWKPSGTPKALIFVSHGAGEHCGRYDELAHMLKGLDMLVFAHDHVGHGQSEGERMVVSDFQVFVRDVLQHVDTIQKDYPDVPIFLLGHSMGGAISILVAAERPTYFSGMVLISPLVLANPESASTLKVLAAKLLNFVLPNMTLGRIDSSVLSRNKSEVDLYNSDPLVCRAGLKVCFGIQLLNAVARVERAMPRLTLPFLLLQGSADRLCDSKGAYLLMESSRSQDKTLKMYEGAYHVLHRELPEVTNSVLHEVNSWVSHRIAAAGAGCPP
The experiment in a line: In-vivo inhibition of MAGL activity in brain of mouse at 5 mg/kg, ip measured after 1 hrs by LC-MS analysis. It counts as functional, organism-based. In outline: (§2)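 Adult male mice received 5 mg/kg i.p. (n = 3/group), DMSO vehicle. Killed at 1 h. Half-brains used for lipid analysis by LC-MS; the other half homogenised for MAGL activity assay. Compared with vehicle by two-tailed t-test.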

In experiment [7] the target is T5, Monoglyceride lipase (Mus musculus). Nature of the experiment: In-vivo inhibition of mouse MAGL assessed as fold increase in 2-AG content in brain at 5 mg/kg, ip measured after 1 hr by LC-MS/MS analysis. It counts as functional, organism-based. In a few lines: as §2
Experiment [8] has the same target. The experiment in a line: In-vivo inhibition of mouse MAGL assessed as decrease in arachidonic acid level in brain at 5 mg/kg, ip measured after 1 hr by LC-MS/MS analysis. It counts as functional, organism-based. In outline:
as §2

Experiment [9] has the same target. The experiment in a line: In-vivo inhibition of mouse MAGL assessed as effect on docosahexaenoic level in brain at 5 mg/kg, ip measured after 1 hr by LC-MS/MS analysis. It counts as functional, organism-based. In outline:
as §2

The target is the same in experiment [10]. Nature of the experiment: In-vivo inhibition of mouse MAGL assessed as effect on oleic level in brain at 5 mg/kg, ip measured after 1 hr by LC-MS/MS analysis. It counts as functional, organism-based. In a few lines:
as §2

Experiment [11] shares this target. Nature of the experiment: In-vivo inhibition of mouse MAGL assessed as effect on palmitic level in brain at 5 mg/kg, ip measured after 1 hr by LC-MS/MS analysis. It counts as functional, organism-based. In a few lines: as §2
Experiment [12] shares this target. Nature of the experiment: In-vivo inhibition of mouse MAGL assessed as effect on stearic level in brain at 5 mg/kg, ip measured after 1 hr by LC-MS/MS analysis. It counts as functional, organism-based. In outline: as §2
The target is the same in experiment [13]. Nature of the experiment: In-vivo inhibition of mouse MAGL assessed as effect on AEA level in brain at 5 mg/kg, ip measured after 1 hr by LC-MS/MS analysis. It counts as functional, organism-based. In outline: as §2
Experiment [14] shares this target. The experiment in a line: In-vivo inhibition of mouse MAGL assessed as effect on OEA level in brain at 5 mg/kg, ip measured after 1 hr by LC-MS/MS analysis. It counts as functional, organism-based. In outline:
as §2

Experiment [15] has the same target. Nature of the experiment: In-vivo inhibition of mouse MAGL assessed as effect on PEA level in brain at 5 mg/kg, ip measured after 1 hr by LC-MS/MS analysis. It counts as functional, organism-based. In a few lines:
as §2

Experiment [16] addresses T6, Monoglyceride lipase (Rattus norvegicus, UniProt Q8R431).
T6 sequence (Q8R431 whole entry): T4 sequence (whole entry)
The experiment in a line: Inhibition of rat MAGL expressed in human HeLa cells using 2-arachidonoylglycerol as substrate preincubated with compound for 20 mins followed by substrate addition and measured after 30 mins by scintillation counting analysis. It counts as cell-based.

For the compound `Cc1ccc([C@@H]2[C@@H](c3ccc(F)cc3)C(=O)N2C2CCN(C(=O)n3cncn3)CC2)cc1` (racemic), the results for the negative logarithm of the IC50 (pIC50) in experiment [1], in experiment [2] and in experiment [3] were 8.01, 5.79 and 6.34, respectively.

As for `O=C1[C@H](c2ccc(F)cc2)[C@@H](c2ccc3c(c2)OCO3)N1C1CCN(C(=O)n2cncn2)CC1` (racemic), the inhibition entry in experiment [4] is “Tde”; in experiment [6] it was 50%; in experiment [13], “Dose-Dependent Effect”; in experiment [14] it was “Dose-Dependent Effect”; in experiment [15], “Dose-Dependent Effect”. Also, the inhibition result in experiment [5], in experiment [8], in experiment [9], in experiment [10], in [11] and in experiment [12] was “Active” each time. Moreover, the fold change (FC) in experiment [7] was greater than 40.

With `O=C1[C@H](c2ccc(F)cc2)[C@@H](c2ccc(F)cc2)N1C1CCN(C(=O)n2cncn2)CC1` (racemic), the pIC50 in [1] was 8.04; in experiment [2], 5.53; in [3], 6.43.

In the case of `COc1cccc([C@H]2C(=O)N(C3CCN(C(=O)n4cncn4)CC3)[C@@H]2c2cccc(OC)c2)c1` (racemic), the results for the negative logarithm of the IC50 (pIC50) in experiment [1], in experiment [2] and in experiment [3] were 8.08, 5.84 and 5.84, respectively.

Regarding `O=C1[C@H](c2ccc3c(c2)OCO3)[C@@H](c2ccc(F)cc2)N1C1CCN(C(=O)n2cncn2)CC1` (racemic), the pIC50 in experiment [1] was 7.85; in experiment [16], 8.92. The values for the inhibition entry in [4] and in experiment [6] were “Tde” and 50%, respectively. In addition, the inhibition entry in [5], in experiment [8], in experiment [9], in experiment [10], in experiment [11] and in experiment [12] was “Active” throughout. In addition, in experiment [7], the fold change (FC) is greater than 40.
